Reference: ChEMBL document CHEMBL1128539, “Novel antagonists of platelet-activating factor. 2. Synthesis and structure-activity relationships of potent and long-acting heterofused [1,5]benzodiazepine and [1,4]diazepine derivatives of 2-methyl-1-phenylimidazo[4,5-c]pyridine” (J Med Chem, 1995)

Legend:
Canis familiaris [1] = experiment: Duration of action in Conscious Dog at a dose of 0.075 mg/kg po; type: ADME, organism-based, Canis lupus familiaris; parameters: dose 0.075 mg/kg, route oral; conditions: in vivo
Canis familiaris [2] = experiment: Duration of action in Conscious Dog at a dose of […] po; type: ADME, organism-based, Canis lupus familiaris; parameters: dose 0.025 mg/kg, route oral; conditions: in vivo
Canis familiaris [3] = experiment: Duration of action in Conscious Dog at a dose of 0.05 mg/kg po; type: ADME, organism-based, Canis lupus familiaris; parameters: dose 0.05 mg/kg, route oral; conditions: in vivo
Canis familiaris [4] = experiment: Duration of action in Conscious Dog at a dose of 0.2 mg/kg po; type: ADME, organism-based, Canis lupus familiaris; parameters: dose 0.2 mg/kg, route oral; conditions: in vivo
Canis familiaris [5] = experiment: Duration of action in Conscious Dog at a dose of 0.3 mg/kg po; type: ADME, organism-based, Canis lupus familiaris; parameters: dose 0.3 mg/kg, route oral; conditions: in vivo
Canis familiaris [6] = experiment: Duration of action in Conscious Dog at a dose of 0.1 mg/kg po; type: ADME, organism-based, Canis lupus familiaris; parameters: dose 0.1 mg/kg, route oral; conditions: in vivo
[7] = target: Platelet-activating factor receptor (Oryctolagus cuniculus); experiment: In vitro antagonist activity against platelet activating factor (PAF) receptor, using washed rabbit platelets
Canis familiaris [8] = experiment: Duration of action in Conscious Dog at 0.1 mg/kg po; type: ADME, organism-based, Canis lupus familiaris; parameters: dose 0.1 mg/kg, route oral; conditions: in vivo
Method in brief: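 Conscious dogs. Before dosing, each dog's minimum PAF concentration giving irreversible whole-blood aggregation was set (30–50 nM). Compound was given by gavage in minimal 0.01 M HCl. Blood drawn 2 h later was challenged ex vivo with 10× (or 30×) that PAF level. If uninhibited, a larger second dose was given and blood resampled 2 h later. If inhibited, sampling continued until predose aggregation returned.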

Canis familiaris [9] = experiment: Duration of action in Conscious dog at a dose of 0.2 mg/kg po; type: ADME, organism-based, Canis lupus familiaris; parameters: dose 0.2 mg/kg, route oral; conditions: in vivo
Canis familiaris [10] = experiment: Duration of action in Conscious Dog at a dose of 0.15 mg/kg po; type: ADME, organism-based, Canis lupus familiaris; parameters: dose 0.15 mg/kg, route oral; conditions: in vivo
Canis familiaris [11] = experiment: Duration of action in Conscious Dog at a dose of 0.5 mg/kg po; type: ADME, organism-based, Canis lupus familiaris; parameters: dose 0.5 mg/kg, route oral; conditions: in vivo
Canis familiaris [12] = experiment: Duration of action in Conscious Dog at a dose of […] po; type: ADME, organism-based, Canis lupus familiaris; conditions: in vivo

## Cc1nc2cnccc2n1-c1ccc(C2=Nc3c(C4CCCCC4)nn(C)c3N(C)C(=O)C2)cc1
Canis familiaris [1]
  Duration of action: 8 h
Canis familiaris [2]
  Duration of action: 0 h

## Cc1nc2cnccc2n1-c1ccc(C2=Nc3c(-c4cccnc4)nn(C)c3N(C)C(=O)C2)cc1
Canis familiaris [2]
  Duration of action: 9 h
Canis familiaris [3]
  Duration of action: > 10 h

## Cc1nc2cnccc2n1-c1ccc(C2=Nc3cc(Br)cnc3N(C)C(=O)C2)cc1
Canis familiaris [4]
  Duration of action: 4 h

## Cc1nn(C)c2c1N=C(c1ccc(-n3c(C)nc4cnccc43)cc1)CC(=O)N2
Canis familiaris [5]
  Duration of action: 0 h

## Cc1nn(C)c2c1N=C(c1ccc(-n3c(C)nc4cnccc43)cc1)CC(=O)N2C
Canis familiaris [4]
  Duration of action: 4 h

## Cc1nc2cnccc2n1-c1ccc(C2=Nc3c(-c4ccccc4)nn(C)c3N(C)C(=O)C2)cc1
Canis familiaris [6]
  Duration of action: > 8 h

## Cc1nnc2n1-c1sc3c(c1C(c1ccccc1Cl)=NC2)CC(C(=O)N1CCOCC1)C3 (centres undefined) [BEPAFANT]
[7]
  IC50: 73 nM
Canis familiaris [8]
  Duration of action: 7 h

## Cc1nc2cnccc2n1-c1ccc(C2=Nc3cc(Cl)c(Cl)cc3-n3ccnc3C2)cc1
Canis familiaris [9]
  Duration of action: 7 h

## Cc1nn(C)c2c1NC(=O)CC(c1ccc(-n3c(C)nc4cnccc43)cc1)=N2
Canis familiaris [10]
  Duration of action: 0 h
Canis familiaris [11]
  Duration of action: > 8 h

## CCN(CC)C(=O)c1cnc2c(c1)N=C(c1ccc(-n3c(C)nc4cnccc43)cc1)CC(=O)N2C
Canis familiaris [6]
  Duration of action: 4 h

## Cc1cc(C)c2c(n1)NC(=O)CC(c1ccc(-n3c(C)nc4cnccc43)cc1)=N2
Canis familiaris [10]
  Duration of action: 0 h
Canis familiaris [11]
  Duration of action: < 8 h

## Cc1cc(C)c2c(n1)N(C)C(=O)CC(c1ccc(-n3c(C)nc4cnccc43)cc1)=N2
Canis familiaris [6]
  Duration of action: 9 h

## CCOC(=O)C1=C(c2ccc(-n3c(C)nc4cnccc43)cc2)NC(C)=C(C(=O)Nc2ccccn2)C1c1ccccc1Cl (centres undefined)
Canis familiaris [1]
  Duration of action: 8 h

## Cc1nc2cnccc2n1-c1ccc(C2=Nc3cc(C(=O)N4CCOCC4)cnc3N(C)C(=O)C2)cc1
Canis familiaris [12]
  Duration of action: 2 h
